Only some compounds are listed: those with a hit (about 3.3% of all), similar ones and a draw of the others.
m5-HT2A agonist = agonists of mouse serotonin 5-HT2A receptor (HTR2A); CHO-K1 mHTR2A beta-arrestin complementation, luminescence; percent of 30 µM serotonin response; P35363; 360,000 compounds, 0.66% hits; activation, % at 7.6 µM; AID 624169;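 active = activation above a run cutoff, the mean activation of all tested compounds plus 3 SD, cut at about 14% in these data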;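 note: 0% = plate median of compound wells and 100% = 30 µM serotonin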
HGIII-sPLA2 inh = Inhibits HGIII-sPLA2 liposome hydrolysis, primary screen | QFRET BODIPY PC-A2 liposome hydrolysis, fluorescence | inhibition, % at 12.2 µM | 370,000 compounds, 0.56% hits | AID 743126;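 active = inhibition above mean plus 3 SD of compounds lying within the high and low control bounds, cut at about 19% in these data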;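 note: 0% = median of test compound wells and 100% = no enzyme DMSO wells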
PfM18AAP inh = blocks P. falciparum M18 aspartyl aminopeptidase | recombinant PfM18AAP, H-Glu-NHMec fluorogenic cleavage | inhibition, % at 7.35 µM | 290,000 compounds, 1.2% hits;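 active = inhibition above the campaign mean inhibition over all tested compounds plus 3 SD, cut at about 28% in these data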;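 note: 0% = plate median of test compound wells and 100% = 2 mM ZnCl2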
Hep lipid drop = hepatic lipid droplet formation modulation | AID 1656 | 240,000 compounds, 0.4% hits | AML12 mouse hepatocytes, oleate lipid droplets, BODIPY imaging | inhibition, % at 6.5 µM;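 active = lipid droplet intensity inhibited by at least 50%, with more than 500 cells counted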
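Test system: AML12 hepatocytes (mouse); reagent: oleate loading, 100 µM; dosing: one dose, 6.5 µM compound; incubation: overnight exposure; signal: fluorescence imaging, 20x objective, two fields per well; read-out basis: % inhibition of corrected integrated BODIPY droplet signal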
NRP1-CendR mod = NRP-1/CendR interaction modulation; FAM-RPARPAR peptide binding to NRP-1, fluorescence polarization; O14786; 360,000 compounds, 0.85% hits; inhibition, % at 25 µM;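 active = inhibition or corrected inhibition above about 18%, plus a signal ratio from 0.5 to 1.5, limit read from the data, passing the limit was not always enough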
Target sequence (O14786 whole entry, looked up): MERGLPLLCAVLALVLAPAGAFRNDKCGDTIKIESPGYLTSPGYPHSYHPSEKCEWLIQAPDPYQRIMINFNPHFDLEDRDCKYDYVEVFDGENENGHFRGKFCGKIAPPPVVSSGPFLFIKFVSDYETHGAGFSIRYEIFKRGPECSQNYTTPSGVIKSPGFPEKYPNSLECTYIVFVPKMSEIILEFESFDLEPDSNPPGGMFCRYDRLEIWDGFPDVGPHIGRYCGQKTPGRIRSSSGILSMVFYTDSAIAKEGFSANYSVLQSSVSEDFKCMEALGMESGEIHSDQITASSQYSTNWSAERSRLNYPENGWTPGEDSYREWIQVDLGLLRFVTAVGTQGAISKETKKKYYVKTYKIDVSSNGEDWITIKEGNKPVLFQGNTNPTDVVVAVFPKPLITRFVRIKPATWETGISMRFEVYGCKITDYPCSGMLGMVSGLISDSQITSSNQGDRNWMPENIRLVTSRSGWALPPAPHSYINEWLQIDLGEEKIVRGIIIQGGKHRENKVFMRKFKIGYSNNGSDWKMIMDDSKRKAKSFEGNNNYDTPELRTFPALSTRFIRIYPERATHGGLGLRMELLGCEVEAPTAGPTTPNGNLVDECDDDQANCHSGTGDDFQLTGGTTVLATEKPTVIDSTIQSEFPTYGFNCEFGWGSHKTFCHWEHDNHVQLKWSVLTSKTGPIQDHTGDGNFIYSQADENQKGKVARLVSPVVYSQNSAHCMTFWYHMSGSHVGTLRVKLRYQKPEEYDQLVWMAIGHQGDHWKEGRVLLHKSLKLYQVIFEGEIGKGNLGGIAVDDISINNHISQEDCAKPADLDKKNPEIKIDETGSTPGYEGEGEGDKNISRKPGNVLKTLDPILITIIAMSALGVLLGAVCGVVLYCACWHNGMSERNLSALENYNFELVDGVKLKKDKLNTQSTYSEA
Arrestin-AP2 inh = human beta-arrestin and AP2 interaction inhibition | FITC-arrestin peptide / GST-AP2 beads, flow cytometry; AP2 beta2 appendage carries R879A mutation | inhibition, % at 10 µM | 340,000 compounds, 0.31% hits;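 active = inhibition above a set limit, near 3 SD of compounds lacking own fluorescence, cut at about 54% in these data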;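 note: plate controls were DMSO wells for no effect and 5 µM unlabelled arrestin peptide for full effect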
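System: GST-AP2 R879A bound to glutathione beads, E. coli-expressed. Also added: 50 nM FITC-arrestin peptide. Schedule: compound with beads 12 min RT, then probe 1 h RT. Signal: bead flow cytometry, FITC channel. Read-out basis: percent response.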
Hep lipid conf = confirmation of inhibitors of hepatic lipid droplet formation. AML12 mouse hepatocytes, BODIPY lipid droplet imaging; droplets induced with 100 µM oleic acid. shares compounds with Hep lipid drop. 870 compounds, 65% hits. inhibition, % at 5.2 µM;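 active = inhibition of lipid droplet metric at least 50%, with more than 300 cells in each of four replicates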;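 note: plate controls were DMSO with oleic acid for no effect and 5 µM Triacsin-C for full effect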
AML12 cytotox = toxic to AML12 mouse hepatocytes in counter-screen; shares compounds with Hep lipid drop; DAPI nuclear morphology cytotoxicity imaging; stronger effect = higher value; cells fed 100 µM oleate overnight; z-score at 5 µM; 870 compounds, 3% hits; in the data active = z-score above about 6.3;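 note: compound exposure lasted overnight at 37 °C before fixation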
AML12 tox conf = confirmation of cytotoxicity in AML12 mouse hepatocytes | shares compounds with Hep lipid drop | AML12 mouse hepatocyte viability, ATP luminescence; cells loaded with 100 µM oleic acid | cytotoxicity, % at 50 µM | 530 tested, under 10 active | AID 463219;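 active = cytotoxicity above 50% in each of four replicates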;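 note: compound exposure lasted overnight at 37 °C before the ATP read; 0% = DMSO-treated cells and 100% = wells with no cells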
Starred values were filed as active, the others as inactive; / = no result given.

SMILES | m5-HT2A agonist | HGIII-sPLA2 inh | PfM18AAP inh | Hep lipid drop | NRP1-CendR mod | Arrestin-AP2 inh | Hep lipid conf | AML12 cytotox | AML12 tox conf
COC(=O)c1sc2nc3c(c(-c4cccs4)c2c1N)CCCC3 | 1 | 4 | 3 | 3 | -34 | 4 | / | / | /
O=C(c1ccco1)N1CCN(C(=O)c2ccco2)CC1 | 11 | 9 | / | / | 6 | / | / | / | /
CC1(C(=O)O)CCN1C(=O)c1ccccc1F (stereo not given) | 1 | 14 | / | / | 12 | / | / | / | /
O=C(O[C@H]1CC[C@@]23CCCN2C(=O)CCC[C@H]3C1)N1CCCC1 | / | 0 | / | / | / | / | / | / | /
Cc1ccc(C(C)C)cc1NC(=O)Nc1ccc([N+](=O)[O-])cc1 | -5 | 4 | -3 | 16 | 1 | -14 | / | / | /
CC1CCN(C2=C(NS(=O)(=O)c3ccc(Br)cc3)C(=O)c3ccccc3C2=O)CC1 | 3 | 10 | 13 | 60* | 12 | 35 | 114* | -0.12 | 23
CCN(CC(=O)Nc1c(F)cccc1F)C(=O)CCCc1c[nH]c2ccccc12 | 9 | -27 | -6 | 82* | 16 | -22 | 105* | -0.5 | 8
COc1ccc(N=Nc2ccc3ccccc3c2)c(O)c1 | 2 | 12 | -9 | 22 | -20 | 4 | / | / | /
CC(=O)NC(Cc1ccc2c(c1)OCO2)C(=O)N1CCCC1 (stereo not given) | / | 6 | / | / | / | / | / | / | /
CN1CCN(c2ccc(-c3cccc(NC(=O)COc4ccccc4)c3)nn2)CC1 | -16 | -7 | / | / | -2 | -3 | / | / | /
CCN1CCN(Cc2ccc(NC(=O)c3ccc(C)c(NC(=O)C(=O)c4c[nH]c5ccccc45)c3)cc2C(F)(F)F)CC1 | -10 | -30 | 6 | 63* | -12 | 5 | 0 | 6.3* | /
O=C(Cc1cccc2ccccc12)Nc1c(F)cccc1F | -5 | 0 | 2 | 55* | 10 | -3 | 82* | -0.75 | 9
COc1ccc(CCNC(=O)CN2C(=O)c3cccc4cccc(c34)C2=O)cc1OC | 0 | 14 | -8 | 56* | 3 | -1 | 92* | -0.014 | 4
COc1ccc(C(=O)Nc2sc3c(c2C(=O)NCc2ccco2)CCCC3)cc1OC | 0 | 7 | 0 | 69* | 2 | -4 | 105* | -0.42 | 7
C[C@H]1[C@@H](OC(=O)Nc2cccc(C(F)(F)F)c2)CC[C@@]23CCCN2C(=O)CCC[C@@H]13 | / | 16 | / | / | / | / | / | / | /
N#Cc1cccc(-c2ccccc2C(=O)NC2CCCCN(Cc3ccc(Cl)cc3)C2=O)c1 (stereo not given) | / | -3 | / | / | / | / | / | / | /
O=C(Cc1cccc2ccccc12)Nc1ccc(-c2cc3ccccc3oc2=O)cc1 | -5 | -16 | -18 | 72* | -10 | 7 | 100* | 0.57 | 13
O=C(c1cc2cc(F)ccc2[nH]1)N1CCN(C(=O)c2ccco2)CC1 | -3 | 1 | 4 | 9 | 4 | -15 | / | / | /
CC(C)(C)c1ccc(-c2csc(NNC3=NCCCCC3)n2)cc1 | 4 | -1 | 14 | 60* | -11 | 14 | 100* | -0.65 | 12
CCOc1ccccc1NC(=O)CSCC(=O)Nc1ccccc1 | -1 | -3 | 6 | 57* | -3 | 23 | 96* | 1.4 | 2
COc1ccc(NC(=O)CCc2nc3ccccc3s2)c(OC)c1 | 3 | 1 | -2 | 0 | -10 | 10 | / | / | /
CCOc1ccccc1NC(=O)N1CCCC1C(=O)Nc1ccc(-n2cnnn2)c(C)c1 (stereo not given) | -3 | -6 | 2 | 74* | 11 | 17 | 97* | 0.38 | -4
CCOC(=O)N(C)C[C@H]1OCc2cnnn2CCCC(=O)N([C@H](C)CO)C[C@@H]1C | / | 11 | / | / | / | / | / | / | /
CCOc1ccc(CCNC(=O)CSc2cc(=O)n(CC)c3ccccc23)cc1OCC | 3 | -5 | 4 | 93* | -1 | 12 | 105* | -0.19 | 14
CCOC(=O)Nc1ccc(NS(=O)(=O)c2ccc(C)cc2)cc1 | -3 | -24 | -15 | 30 | 12 | 3 | / | / | /
SMILES | m5-HT2A agonist | HGIII-sPLA2 inh | PfM18AAP inh | Hep lipid drop | NRP1-CendR mod | Arrestin-AP2 inh | Hep lipid conf | AML12 cytotox | AML12 tox conf
CC/C(=N/Nc1ccccc1Cl)c1cnnc(-c2ccccc2)n1 | -1 | -5 | 0 | 56* | -3 | 13 | 75* | 0.27 | -10
CCOC(=O)N1CCN(C(=O)CSCC(=O)Nc2nc(-c3ccc(-c4ccccc4)cc3)cs2)CC1 | 0 | -22 | -5 | 82* | -3 | -4 | 76* | 0.13 | 42
CCCc1nc2ccccc2c(C(=O)OC(C)C(=O)NCc2ccc3c(c2)OCO3)c1CC (stereo not given) | -3 | -3 | -3 | 84* | -1 | 3 | 103* | -0.11 | -6
COc1ccc2[nH]c3c(c2c1)CCN[C@]31C(=O)Nc2ccccc21 | / | 6 | / | / | / | / | / | / | /
Cc1[nH]c2ccccc2c1/C=N/Nc1ccccc1[N+](=O)[O-] | -5 | 11 | 11 | 85* | 7 | 30 | 114* | 0.4 | /
CCOC(=O)/C(=N/Nc1ccccc1)c1csc(Nc2ccccc2)n1 | 2 | 5 | 13 | 18 | 5 | -2 | / | / | /
CCOc1ccc(CCNC(=O)C2CCN(S(=O)(=O)N3CCCCC3)CC2)cc1OCC | 0 | 0 | 19 | 108* | -3 | 0 | 105* | -0.36 | /
CCCOc1ccc(/C=N/Nc2ccccc2[N+](=O)[O-])c(O)c1 | -4 | 7 | -2 | 56* | 2 | 9 | 60 | -0.73 | /
O=C(OCc1cn([C@@H]2C[C@H](c3ccc(Cl)cc3)N(C(=O)C3CCCCC3)C[C@H]2O)nn1)c1ccccc1 | 0 | -2 | / | / | 6 | / | / | / | /
c1ccc(N2CCN(c3cccc(-c4cc5ccccc5s4)n3)CC2)nc1 | 0 | -5 | / | / | -2 | / | / | / | /
COc1cc(C(=O)NNC(=O)c2ccc3c(c2)OCCO3)cc(OC)c1OC | -2 | 4 | / | / | 0 | -9 | / | / | /
CCOc1ccc(CCNC(=O)CCS(=O)(=O)c2ccc(C)cc2)cc1OCC | 4 | 1 | 5 | 102* | 5 | -11 | 95* | -0.82 | 8
COc1cccc2sc(NN)nc12 | -2 | 12 | 22 | 5 | 10 | 29 | / | / | /
CCOc1ccc(CCNC(=O)c2cc3sccc3n2CC)cc1OCC | -4 | -10 | -7 | 92* | 5 | 4 | 108* | -0.053 | 8
O=S1(=O)c2c(NCc3ccco3)cccc2Oc2ccccc2CN1Cc1cn(Cc2ccccc2C(F)(F)F)nn1 | / | -7 | / | / | / | / | / | / | /
O=C(CSc1nnc(-c2ccc(Cl)cc2)n1Cc1ccco1)Nc1cccc2ccccc12 | / | 12 | / | / | / | / | / | / | /
CCc1ccc(/C(C)=N\Nc2ccc([N+](=O)[O-])cc2)cc1 | -6 | -5 | 4 | / | -31 | 16 | / | / | /

Assay outcomes: PubChem BioAssay, several laboratories
